Publication PMC3234294 (Analytical chemistry, 2011)
Blank lines part the entries; values can stand above or below the substance they belong to.

Columns and labels:
[1] = QCM binding of antibodies to MUA sensor surface; details: 1 μl of 1 μg/μl MAb spiked into 1 ml PBS
Procedure, shortened: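 Au QCM electrodes, bare or modified by overnight SAM formation at 4 °C (MUA or peptide monolayers), rinsed with water and placed in 1 ml PBS. Therapeutic monoclonal antibodies (1 μg/μl stock) were spiked sequentially, 1 μl each, into the cuvette. Frequency change was recorded against time with a network/impedance analyzer.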

[2] = QCM binding of antibodies to bare Au sensor surface; details: 1 μl of 1 μg/μl MAb spiked into 1 ml PBS
[3] = system: Herceptin; assay: CH-19 piezoimmunosensor analytical performance for Herceptin detection; set-up: species or system humanized
[4] = CV of CH-19 modified Au electrode before and after Herceptin; format: physicochemical; details: upon surface deposition of CH-19 and Herceptin; 0.1 M NaClO4, 50 mV/s
[5] = system: Herceptin; assay: QCM binding of immobilized HER2 mimotope-derived peptides to Herceptin; set-up: species or system humanized
[6] = system: Rituxan; assay: QCM nonspecific binding of immobilized peptides to Rituxan
Procedure, shortened: (§1)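 A CH-19 peptide monolayer was self-assembled on an Au QCM electrode overnight at 4 °C, rinsed, and held in PBS. The non-target therapeutic antibodies were spiked in sequentially into the same cuvette, each as 1 μl into 999 μl PBS (final 1 μg/ml). Label-free frequency shift (ΔF) was followed in real time with a network/impedance analyzer.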

[7] = system: Cetuximab; assay: QCM nonspecific binding of immobilized CH-19 to Cetuximab; details: CH-19 modified Au QCM electrode, PBS, final 1 μg/ml
Procedure, shortened: as §1

[8] = EIS of CH-19 modified Au electrode before and after Herceptin; format: physicochemical; details: bare Au to CH-19 to binding with Herceptin; 0.01 Hz-100 kHz, 5 mV
[9] = system: Avastin; assay: QCM nonspecific binding of immobilized peptides to Avastin
Procedure, shortened: as §1

[10] = system: Herceptin; details: previously reported; ref 16 (Jiang et al.); cited from earlier work
[11] = QCM, CV and EIS summarized, all four peptide designs
[12] = CH-19 modified Au QCM electrode, PBS, final 1 μg/ml

- Binding to MUA sensor surface, in words [1]: appreciable
- Binding to bare Au sensor surface, in words [2]: negligible
Substance: Avastin: therapeutic MAb, control drug

- redox peaks of Fe(CN)6 probe [4]: gradually disappeared
- Ka (affinity for Herceptin) ([5]; CH-19 modified gold QCM electrode (Figure S3)): 7.96e+08 M⁻¹
- Buffering effects on Herceptin/CH-19 interaction ([5]; Herceptin lowered 10 fold to 0.1 μg/ml, H2O, PBS or HBS-EP): similar
- Overall binding capacity with Herceptin among peptide designs [5, 11]: highest binding capacity with Herceptin
- Herceptin bound to the CH-19 modified gold QCM electrode (mass) ([5]; estimated by Sauerbrey's equation, ΔF of 1 Hz about 1 ng, PBS, 1 μg/ml Herceptin): ~ 225 ng
- frequency change (ΔF) with free Herceptin ([5]; simple buffer (1 ml HBS-EP), 1 μl Herceptin stock 1 μg/μl, no serum): ~ 275 Hz
- frequency shift (ΔF) with Rituxan [6, 12]: ~ 0 Hz
- Nonspecific binding activity with Rituxan among peptide designs [6, 11]: lowest nonspecific binding activity
- frequency shift (ΔF) with Cetuximab [7]: ~ 0 Hz
- Nyquist plots (electron transfer resistance) [8]: enlarged step-by-step
- frequency shift (ΔF) with Avastin [9, 12]: ~ 0 Hz
- Nonspecific binding activity with Avastin among peptide designs [9, 11]: lowest nonspecific binding activity
Substance: CGSGSGSQLGPYELWELSH [CH-19]
- sensitivity ([3]; PBS buffer): 0.52 Hz · ml/ng
- time to detection of Herceptin, in words ([3]; PBS buffer, frequency change vs time): within minutes
- detection limit ([3]; PBS buffer, S/N = 3, N ~ 1.85 Hz): 10.70 ng/mL
- detection limit ([3]; in simple buffers and in human serum samples (Table S3)): 0.038 nM
- detection limit ([3]; piezoimmunosensor assay, standard curve in HBS-EP buffer): 0.038 nM

Substance: GPYELWELSH
- specific binding activities to Herceptin, in words [10]: exhibited specific binding activities to Herceptin

Substance: QLGPYELWELSH
- specific binding activities to Herceptin, in words [10]: exhibited specific binding activities to Herceptin

- Binding to MUA sensor surface, in words [1]: appreciable
- Binding to bare Au sensor surface, in words [2]: negligible
Substance: Rituxan: therapeutic MAb, control drug
